PTEN del growth: growth suppression of PTEN-null HCT116, primary screen, cell-based, CellTiter-Glo; HCT116 PTEN-null viability, 60 h; stronger effect = lower value; viability, % at 10 µM; 140,000 tested, 1.2% active; AID 827, 2007;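 active means viability at or below a set limit, 4 SD under the median of all tested compounds, cut at about 3.7% in these data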;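 further: PTEN knockout HCT116 line with beta catenin targeted HCT116 as companion control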
H69AR growth 86K: proliferation blockers of H69AR lung cancer cells, primary screen, cell-based, human, 86K library; H69AR lung tumor viability, ATP luminescence, 72 h; stronger effect = lower value; 85,000 tested, 6% active; AID 598, 2007; viability, % at 10 µM;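 active means viability at or below 40%; inactive means viability above 40%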;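 further: multidrug resistant small cell line overexpressing MRP-1 efflux transporter; 100% = mean luminescence of untreated control wells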
Lung fibro prol: antiproliferative effect on LL 47 fibroblasts – human, LL 47 cells, CellTiter-Glo luminescence, primary screen; 85,000 tested, 1.1% active; AID 719, 2007; LL 47 human lung fibroblast viability, ATP luminescence; stronger effect = lower value; viability, % at 10 µM;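 active means viability at or below 50% in the single dose screen; inactive means viability above 50%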;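 further: compound exposure lasted 72 h before the ATP readout; 100% = median luminescence of untreated cell-only wells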
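Material: human lung fibroblast line LL 47, low passage; Evaluation: viability percentage against median untreated-cell control; Buffer or medium: 15% FBS in IMEM; Incubation: 72 h compound exposure at 37 °C after overnight plating; Dosing: 0.1% DMSO in all compound wells; Measured by: CellTiter-Glo luminescence.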
HCT116 bCat-KO: primary screen for growth suppressors in beta-catenin knockout HCT116 cells (colon tumor, human); 140,000 tested, 1.5% active; viability, % at 10 µM; HCT116 beta-catenin knockout viability, CellTiter-Glo, 60 h; stronger effect = lower value;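 active means viability at or under a set limit, the compound median less 4 SD, cut at about 6% in these data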;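 further: 0% = Hyamine 1622 control at 20 µM and 100% = untreated cell control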
HUVEC prolif 384: inhibitors of HUVEC proliferation, primary screen, cell-based, 384-well; 86,000 tested, 1.1% active; AID 648, 2007; viability, % at 10 µM (by protocol); CellTiter-Glo luminescence, 72 h; stronger effect = lower value;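 active means viability at or below 30%; inactive means viability above 30%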;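 further: 100% = median luminescence of DMSO-only cell control wells on each plate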
* hit, by the source's call; x = no result shown. Shown is part of a subset that was picked to be rich in hits.

SMILES	PTEN del growth	H69AR growth 86K	Lung fibro prol	HCT116 bCat-KO	HUVEC prolif 384
COc1cc2c(cc1NC(=O)c1ccncc1)oc1ccccc12	89	48	71	82	75
Cc1ccc(C)c(S(=O)(=O)C(C#N)c2nc3ccccc3nc2N2CC(C)OC(C)C2)c1 (configuration not stated)	78	39*	86	74	70
CCc1nnc2n1N=C(c1ccc(-c3ccc(Cl)cc3Cl)o1)CS2	x	84	95	x	97
Cn1c(=O)[nH]c(=O)c2c1nc(N1CCOCC1)n2CCN1CCOCC1	88	90	107	88	103
Oc1ccccc1-c1nnc(SCCN2CCOCC2)n1Cc1ccccc1	2.4*	15*	24*	2.7*	88
CCOc1ccc(CNc2ccc(N3CCCC3)cc2)cc1	6	1.8*	84	4.5*	90
CC/C(O)=C1\C(=O)CC(C)(C)CC1=Nc1ccccc1C	97	x	x	104	x
Nc1ccc(N2CCN(c3ccc(Cl)c(Cl)c3)CC2)cc1	42	x	x	40	x
COc1ccccc1NC(=O)CSc1nnnn1-c1ccc(C)cc1	103	83	101	86	88
O=C(COC(=O)c1ccc2ccccc2c1)NCCCc1ccccc1	100	x	x	95	x
CCN(CC)S(=O)(=O)c1cccc(-c2nnc(SC(C)C(=O)NCCC3=CCCCC3)o2)c1 (configuration not stated)	39	33*	94	26	79
C=CCN1C(=O)C(CC(=O)Nc2ccccc2)SC1=Nc1ccc(S(N)(=O)=O)cc1 (configuration not stated)	107	x	x	104	x
NC(=S)N/N=C/C=C/c1ccccc1	93	x	x	86	x
COc1ccc(/C=N/NC(=O)CC2N=C(Cc3ccccc3)NNC2=O)cc1OC (configuration not stated)	100	x	x	92	x
COc1ccccc1NC(=O)c1ccc(NC(=O)CSc2nnnn2C)cc1	91	2.2*	104	81	97
CCOC(=O)CNS(=O)(=O)c1cc(-c2nnc(Nc3ccc4c(c3)OCO4)c3ccccc23)ccc1C	3.5*	x	x	3.6*	x
Cc1ccc(OC(=O)c2cccc(S(=O)(=O)N3CCCC3)c2)c(-n2nc3ccccc3n2)c1	94	x	x	91	x
CC(C)n1c(SCC(=O)N2c3ccccc3CCc3ccccc32)nc2c1c(=O)n(C)c(=O)n2C	x	20*	97	x	43
COCCNC(=O)CSc1nc2ccc(N3CCOCC3)cc2c(=O)n1CCc1ccccc1	102	81	98	98	94
COc1cc(NC(=O)COc2ccc(Cl)cc2)ccc1-c1cc2ccccc2oc1=O	50	x	x	56	x
Cc1ccc2nc3c(cc(C(=O)NCc4ccccc4)c(=N)n3CCCn3ccnc3)c(=O)n2c1	x	66	87	x	49
CCOc1ccc(-c2cc(C(=O)N3CCN(c4ccccn4)CC3)c3ccccc3n2)cc1	22	18*	57	20	52
Cn1c(N/N=C/c2c[nH]c3ccccc23)nc2ccccc21	0.9*	x	x	1.5*	x
N#CC(c1cccc(Cl)c1)c1ccc2c(C(F)(F)F)cc(C(F)(F)F)nc2n1 (configuration not stated)	1.0*	4.3*	20*	0.8*	14*
COc1ccc(CN(CC2CCCO2)C(=O)CN2C(=O)C(C)Oc3ccc(C)cc32)cc1OC (configuration not stated)	74	40*	103	75	72
SMILES	PTEN del growth	H69AR growth 86K	Lung fibro prol	HCT116 bCat-KO	HUVEC prolif 384
CCOC(=O)N1CC=C2C(C#N)=C(N)C(C#N)(C#N)[C@H](c3ccc(OCC)c(OCC)c3)[C@H]2C1	97	26*	79	94	60
O=C(CSc1ccccc1)Nc1ccc(N2CCOCC2)cc1	92	6.8*	91	84	85
CN1c2ccccc2C(C)(C)C12CC(CCl)=NO2 (configuration not stated)	82	4.5*	96	81	90
CN(C)CCCN1c2ccccc2Sc2ccccc21	54	57	90	64	90
O=S1(=O)C=C(Sc2nc3cc(Cl)ccc3o2)c2ccccc21	1.6*	x	x	1.6*	x
CCN1C(=O)/C(=C2/C=Cc3ccccc3N2C)OC1=S	15	28*	91	10	88
CCS(=O)(=O)CCSc1nc2ccccc2o1	87	89	111	96	112
N=c1n(CCN2CCCCC2)c2ccccc2n1CC(O)c1ccc(Cl)c(Cl)c1 (configuration not stated)	1.1*	x	x	0.9*	x
CC(C)Cn1cnc2c1c(=O)n(CC(=O)Nc1ccc3c(c1)OCO3)c(=O)n2Cc1ccccc1	69	86	94	72	113
